Converted amounts (≈) assume the structure as drawn. The source made the active and inactive calls. No cut-off for these calls is given here.
Legend:
Plasmodium falciparum [1] = test: Antimalarial activity against Plasmodium falciparum 3D7 assessed as reduction in parasite growth measured after 72 hrs by Monash assay based fluorescence analysis; format: functional, organism-based; settings: 3D7, 72 h
Procedure, shortened: (§1)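 Asynchronous P. falciparum cultures were grown continuously in complete RPMI with 25 mM HEPES, 0.5% Albumax II, 0.37 mM hypoxanthine and 2.0 g/l bicarbonate. They were exposed to serially diluted compound for 72 h. Controls were DMSO (0.01%) and a reference positive control. Fluorescence was read after 2 h in the dark at room temperature. IC50 is mean SEM from technical duplicate or triplicate, at least three biological replicates.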

[2] = system: Plasmodium falciparum 3D7; test: Binding affinity to Plasmodium falciparum 3D7 AMA1 (104 to 438 residues) expressed in Escherichia coli BL21(DE3) by surface plasmon resonance assay
[3] = Kinetic solubility of the compound at pH 2 measured after 30 mins by nephelometry; format: physicochemical; settings: buffer, read-out: Kinetic_solubility
Procedure, shortened: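 Compound in DMSO was spiked into 0.01 M HCl (pH ~2.0) at a final DMSO of 1%. After 30 min, nephelometry gave a solubility range.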

[4] = Selectivity index, ratio of IC50 for cytotoxicity against human HEK293 cells to antiplasmodial activity against Plasmodium falciparum 3D7; format: toxicity, cell-based; settings: read-out: Ratio IC50
Plasmodium falciparum [5] = test: Antimalarial activity against synchronous ring stage of Plasmodium falciparum 3D7 assessed as parasite growth inhibition incubated for 72 hrs by Griffith assay based fluorescence analysis; format: functional, organism-based; settings: 3D7, 72 h
Procedure, shortened: (§2)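 22-point dose-response, 3 per log, final 40 µM top, 0.4% DMSO. 72 h at 37 °C under 90% N2/5% CO2/5% O2. DAPI stain, confocal imaging. IC50 from 4-parameter fit normalised to in-plate puromycin and DMSO controls.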

[6] = Metabolic stability in human liver microsomes assessed as half-life at 1 uM measured for 60 mins in presence of NADPH regenerating system by LC-MS analysis; format: ADME, Microsome
Procedure, shortened: (§3)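 Compound was incubated at 37 °C with liver microsomes at 0.4 mg/mL protein. The reaction was started with an NADPH-regenerating system and quenched at time points over 60 min with acetonitrile containing diazepam as internal standard. No-NADPH controls were quenched at 2, 30 and 60 min.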

Plasmodium falciparum [7] = test: Antimalarial activity against artemisinin-sensitive Plasmodium falciparum Cam3.II^rev expressing wild type K13 assessed as reduction in parasite growth measured after 72 hrs by Monash assay based fluorescence analysis; format: functional, organism-based; procedure, shortened: as §1
Plasmodium falciparum [8] = test: Selectivity index, ratio of IC50 for antimalarial activity against PfATP4 inhibitor SJ557733-resistant Plasmodium falciparum Dd2 to IC50 of antimalarial activity against Plasmodium falciparum Dd2; format: functional
Plasmodium falciparum [9] = test: Antimalarial activity against artemisinin-resistant Plasmodium falciparum Cam3.II^C580Y expressing K13 mutant assessed as reduction in parasite growth measured after 72 hrs by Monash assay based fluorescence analysis; format: functional, organism-based
Procedure, shortened: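 Asynchronous culture, 72 h compound exposure. Compounds prepared at […] (twice the top concentration) in complete RPMI (25 mM HEPES, 0.5% Albumax II, 0.37 mM hypoxanthine, sodium bicarbonate), then serially diluted. Fluorescence read after 2 h room-temperature dark incubation. Negative control 0.01% DMSO. IC50 as mean SEM, n ≥ 3 biological replicates, each in technical duplicate or triplicate.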

HEK293 = test: Cytotoxicity against human HEK293 cells assessed as reduction in cell viability at 50 uM measured after 24 hrs by MTT assay; settings: hek293, 24 h
[10] = Metabolic stability in human liver microsomes assessed as intrinsic clearance at 1 uM measured per mg protein after 60 mins in presence of NADPH regenerating system by LC-MS analysis; format: ADME, Microsome; settings: read-out: CLH; procedure, shortened: as §3
[11] = Metabolic stability in mouse liver microsomes assessed as intrinsic clearance at 1 uM measured per mg protein for 60 mins in presence of NADPH regenerating system by LC-MS analysis; format: ADME, Microsome; settings: read-out: CLH; procedure, shortened: as §3
Plasmodium falciparum [12] = test: Antimalarial activity against synchronous ring stage of Plasmodium falciparum Dd2 assessed as parasite growth inhibition incubated for 72 hrs by Griffith assay based fluorescence analysis; format: functional, organism-based; settings: Dd2, 72 h; procedure, shortened: as §2
Plasmodium falciparum [13] = test: Antiplasmodial activity against PfATP4 inhibitor SJ557733-resistant Plasmodium falciparum Dd2 assessed as reduction in parasite growth incubated for 72 hrs by Griffith assay based fluorescence analysis; format: functional, organism-based; settings: Dd2, 72 h; procedure, shortened: as §2
[14] = Selectivity index, ratio of IC50 for antimalarial activity against Plasmodium falciparum Dd2 to IC50 of antimalarial activity against Plasmodium falciparum 3D7; format: functional
[15] = Kinetic solubility of the compound at pH 6.5 measured after 30 mins by nephelometry; settings: buffer, read-out: Kinetic_solubility
[16] = Metabolic stability in mouse liver microsomes assessed as half-life at 1 uM measured for 60 mins in presence of NADPH regenerating system by LC-MS analysis; format: ADME, Microsome; procedure, shortened: as §3

SMILES: Nc1nn(-c2ccccc2O)c2ccccc12
- IC50 (Plasmodium falciparum [1]): > 500 nM

SMILES: Nc1nc2ccccc2n1CCO
- IC50 (Plasmodium falciparum [1]): > 500 nM

SMILES: COc1cccc(-n2c(N)nc3ccccc32)c1O
- IC50 (Plasmodium falciparum [1]): 55 nM

SMILES: Nc1nc2ccccc2n1-c1c(O)cccc1F
- IC50 (Plasmodium falciparum [1]): 321 nM

SMILES: Nc1nc2ccccc2n1-c1cc(F)ccc1O
- IC50 (Plasmodium falciparum [1]): 90 nM

SMILES: Nc1nc2ccccc2n1-c1cnccc1O
- IC50 (Plasmodium falciparum [1]): > 500 nM

SMILES: Nc1nc2ccccc2n1-c1ccc(F)cc1O
- IC50 (Plasmodium falciparum [1]): 188 nM

SMILES: Nc1nc2ccccc2n1-c1ccc2cccnc2c1O
- IC50 (Plasmodium falciparum [1]): > 500 nM

SMILES: COc1cccc(-n2c(N)nc3ccccc32)c1
- IC50 (Plasmodium falciparum [1]): > 500 nM
- Activity [2]: inactive

SMILES: N#Cc1ccc(-n2c(N)nc3ccccc32)cc1
- IC50 (Plasmodium falciparum [1]): > 500 nM
- Activity [2]: inactive

SMILES: Nc1nc2ccccc2n1-c1ccccc1O
- solubility kinetic at 0.5 h [3]: > 100 µg/mL
- selectivity ratio [4]: > 1000
- IC50 (Plasmodium falciparum [5]): 22.2 nM
- half-life at 1 µM [6]: > 4.25 h
- IC50 (Plasmodium falciparum [1]): 77 nM
- IC50 (Plasmodium falciparum [7]): 350 nM
- Ratio IC50 (Plasmodium falciparum [8]): 0.5
- IC50 (Plasmodium falciparum [9]): 264 nM
- Activity (HEK293): Non-Toxic
- microsomal CLint at 1 µM [10]: < 7 µL/min/mg
- microsomal CLint at 1 µM [11]: 22 µL/min/mg
- IC50 (Plasmodium falciparum [12]): 97.3 nM
- IC50 (Plasmodium falciparum [13]): 46 nM
- Ratio IC50 [14]: 4.4
- solubility kinetic at 0.5 h [15]: > 100 µg/mL
- half-life at 1 µM [16]: 1.3 h
- Activity [2]: inactive

SMILES: Nc1nc2cccnc2n1-c1ccccc1O
- IC50 (Plasmodium falciparum [1]): > 500 nM

SMILES: Cc1cc(C)c(O)c(-n2c(N)nc3ccccc32)c1
- solubility kinetic at 0.5 h [3]: > 100 µg/mL
- selectivity ratio [4]: > 1000
- half-life at 1 µM [6]: 2.88 h
- IC50 (Plasmodium falciparum [1]): 23 nM
- IC50 (Plasmodium falciparum [7]): 133 nM
- IC50 (Plasmodium falciparum [9]): 139 nM
- Activity (HEK293): Non-Toxic
- microsomal CLint at 1 µM [10]: 10 µL/min/mg
- microsomal CLint at 1 µM [11]: 476 µL/min/mg
- solubility kinetic at 0.5 h [15]: 12.5 µg/mL (≈ 49.3 µM)
- half-life at 1 µM [16]: 0.0667 h

SMILES: Nc1nccnc1-c1ccccc1O
- IC50 (Plasmodium falciparum [1]): > 500 nM

SMILES: Nc1nc2ccccc2n1-c1cccc(F)c1O
- IC50 (Plasmodium falciparum [1]): > 500 nM

SMILES: Nc1nc2ccccc2n1[C@H]1CCCC[C@@H]1O
- IC50 (Plasmodium falciparum [1]): > 500 nM

SMILES: Nc1ccccc1-n1c(O)nc2ccccc21
- IC50 (Plasmodium falciparum [1]): > 500 nM

SMILES: COc1ccc(-n2c(N)nc3ccccc32)c(O)c1
- solubility kinetic at 0.5 h [3]: > 100 µg/mL
- selectivity ratio [4]: > 1000
- half-life at 1 µM [6]: 2.07 h
- IC50 (Plasmodium falciparum [1]): 43 nM
- IC50 (Plasmodium falciparum [7]): 212 nM
- IC50 (Plasmodium falciparum [9]): 168 nM
- Activity (HEK293): Non-Toxic
- microsomal CLint at 1 µM [10]: 14 µL/min/mg
- microsomal CLint at 1 µM [11]: 271 µL/min/mg
- solubility kinetic at 0.5 h [15]: 50 µg/mL (≈ 196 µM)
- half-life at 1 µM [16]: 0.1 h

SMILES: Oc1ccccc1-n1c(NCc2ccccc2)nc2ccccc21
- IC50 (Plasmodium falciparum [1]): > 500 nM

SMILES: Nc1nc2ccccc2n1-c1ccccc1CO
- IC50 (Plasmodium falciparum [1]): > 500 nM
- Activity [2]: inactive

SMILES: Nc1nc2ccccc2n1-c1ccc(Cl)cc1O
- IC50 (Plasmodium falciparum [1]): 164 nM

SMILES: CCCNc1nc2ccccc2n1-c1ccccc1O
- IC50 (Plasmodium falciparum [1]): > 500 nM

SMILES: COc1ccc(O)c(-n2c(N)nc3ccccc32)c1
- IC50 (Plasmodium falciparum [1]): > 500 nM

SMILES: Nc1nc2ccccc2n1-c1cccc2cc[nH]c12
- IC50 (Plasmodium falciparum [1]): > 500 nM

SMILES: N#Cc1cc(NC(=O)[C@H]2c3ccccc3C(=O)N(CC(F)(F)F)[C@@H]2c2cccnc2)ccc1F [SJ-733]
- Ratio IC50 (Plasmodium falciparum [8]): > 135
- IC50 (Plasmodium falciparum [12]): 58.7 nM
- IC50 (Plasmodium falciparum [13]): > 8000 nM

SMILES: Oc1ccccc1-n1c(NCC2CC2)nc2ccccc21
- IC50 (Plasmodium falciparum [1]): > 500 nM

SMILES: C[C@H]1[C@@H](O)O[C@@H]2O[C@@]3(C)CC[C@H]4[C@H](C)CC[C@@H]1[C@@]24OO3 [ARTENIMOL]
- IC50 (Plasmodium falciparum [5]): 0.4 nM
- IC50 (Plasmodium falciparum [1]): 2 nM
- IC50 (Plasmodium falciparum [12]): 0.6 nM
- Ratio IC50 [14]: 1.3

SMILES: Nc1nc2ccccc2n1-c1cccc(Cl)c1O
- IC50 (Plasmodium falciparum [1]): > 500 nM

SMILES: Cc1ccc(-n2c(N)nc3ccccc32)cc1
- IC50 (Plasmodium falciparum [1]): > 500 nM
- Activity [2]: inactive

SMILES: CC(C)Nc1nc2ccccc2n1-c1ccccc1O
- IC50 (Plasmodium falciparum [1]): > 500 nM

SMILES: CCNc1nc2ccccc2n1-c1ccccc1O
- IC50 (Plasmodium falciparum [1]): > 500 nM

SMILES: CCCCNc1nc2ccccc2n1-c1ccccc1O
- IC50 (Plasmodium falciparum [1]): 278 nM

SMILES: Cc1cc(O)c(-n2c(N)nc3ccccc32)cc1C
- solubility kinetic at 0.5 h [3]: > 100 µg/mL
- selectivity ratio [4]: > 1000
- half-life at 1 µM [6]: 2.15 h
- IC50 (Plasmodium falciparum [1]): 6.4 nM
- IC50 (Plasmodium falciparum [7]): 47 nM
- IC50 (Plasmodium falciparum [9]): 63 nM
- Activity (HEK293): Non-Toxic
- microsomal CLint at 1 µM [10]: 13 µL/min/mg
- microsomal CLint at 1 µM [11]: 76 µL/min/mg
- solubility kinetic at 0.5 h [15]: 12.5 µg/mL (≈ 49.3 µM)
- half-life at 1 µM [16]: 0.383 h

From ChEMBL document CHEMBL4837227, “Discovery and development of 2-aminobenzimidazoles as potent antimalarials” (Eur J Med Chem, 2021)
